Data taken from ChEMBL document CHEMBL1142625, “Antifungal substances against pathogenic fungi, talaroconvolutins, from talaromyces convolutus” (J Nat Prod, 2000).
Activity calls are given as the source filed them. The rule behind the calls is not given here.

Experiments:
Cryptococcus neoformans [1] = assay: Antifungal activity against Cryptococcus neoformans (Sanfelice) Vuillemin ATCC 90112 assessed as diameter of inhibition zone at 100 ug/disk after 48 to 72 hrs by paper disk assay; type: functional
Outline: (§1)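 Compound was absorbed onto 8 mm paper disks and the disks were placed on assay plates seeded with the test fungus. Plates contained Sabouraud's glucose broth agar and were incubated at 25 °C. After 48–72 h, the diameter of the inhibition zone was recorded in mm.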

Cryptococcus neoformans [2] = assay: Antifungal activity against Cryptococcus neoformans (Sanfelice) Vuillemin ATCC 90112 assessed as diameter of inhibition zone at 1 ug/disk after 48 to 72 hrs by paper disk assay; type: functional; outline: as §1
Cryptococcus neoformans [3] = assay: Antifungal activity against Cryptococcus neoformans (Sanfelice) Vuillemin ATCC 90112 assessed as diameter of inhibition zone at 20 ug/disk after 48 to 72 hrs by paper disk assay; type: functional; outline: as §1
Cryptococcus neoformans [4] = assay: Antifungal activity against Cryptococcus neoformans (Sanfelice) Vuillemin ATCC 90112 assessed as diameter of inhibition zone at 5 ug/disk after 48 to 72 hrs by paper disk assay; type: functional; outline: as §1
Candida albicans [5] = assay: Antifungal activity against Candida albicans 7N assessed as diameter of inhibition zone at 5 ug/disk after 48 to 72 hrs by paper disk assay; type: functional; details: for zone of inhibition at 5 µg/disc: Candida albicans, read-out: IZ; outline: as §1
Aspergillus niger [6] = assay: Antifungal activity against Aspergillus niger Van Tieghem H7160B assessed as diameter of inhibition zone at 5 ug/disk after 48 to 72 hrs by paper disk assay; type: functional; details: for zone of inhibition at 5 µg/disc: Aspergillus niger, Van Tieghem, read-out: IZ; outline: as §1
Candida albicans [7] = assay: Antifungal activity against Candida albicans 7N assessed as diameter of inhibition zone at 100 ug/disk after 48 to 72 hrs by paper disk assay; type: functional; details: for zone of inhibition at 100 µg/disc: Candida albicans, read-out: IZ; outline: as §1
Aspergillus fumigatus [8] = assay: Antifungal activity against Aspergillus fumigatus Fresenius 167 assessed as diameter of inhibition zone at 5 ug/disk after 48 to 72 hrs by paper disk assay; type: functional; details: for zone of inhibition at 5 µg/disc: Aspergillus fumigatus, read-out: IZ; outline: as §1
Candida albicans [9] = assay: Antifungal activity against Candida albicans 7N assessed as diameter of inhibition zone at 20 ug/disk after 48 to 72 hrs by paper disk assay; type: functional; details: for zone of inhibition at 20 µg/disc: Candida albicans, read-out: IZ; outline: as §1
Aspergillus niger [10] = assay: Antifungal activity against Aspergillus niger Van Tieghem H7160B assessed as diameter of inhibition zone at 20 ug/disk after 48 to 72 hrs by paper disk assay; type: functional; details: for zone of inhibition at 20 µg/disc: Aspergillus niger, Van Tieghem, read-out: IZ; outline: as §1
Candida albicans [11] = assay: Antifungal activity against Candida albicans 7N assessed as diameter of inhibition zone at 1 ug/disk after 48 to 72 hrs by paper disk assay; type: functional; details: for zone of inhibition at 1 µg/disc: Candida albicans, read-out: IZ; outline: as §1
Aspergillus fumigatus [12] = assay: Antifungal activity against Aspergillus fumigatus Fresenius 167 assessed as diameter of inhibition zone at 100 ug/disk after 48 to 72 hrs by paper disk assay; type: functional; details: for zone of inhibition at 100 µg/disc: Aspergillus fumigatus, read-out: IZ; outline: as §1
Aspergillus niger [13] = assay: Antifungal activity against Aspergillus niger Van Tieghem H7160B assessed as diameter of inhibition zone at 100 ug/disk after 48 to 72 hrs by paper disk assay; type: functional; details: for zone of inhibition at 100 µg/disc: Aspergillus niger, Van Tieghem, read-out: IZ; outline: as §1
Aspergillus fumigatus [14] = assay: Antifungal activity against Aspergillus fumigatus Fresenius 167 assessed as diameter of inhibition zone at 20 ug/disk after 48 to 72 hrs by paper disk assay; type: functional; details: for zone of inhibition at 20 µg/disc: Aspergillus fumigatus, read-out: IZ; outline: as §1
Candida albicans [15] = assay: Antifungal activity against Candida albicans 7N assessed as diameter of inhibition zone upto 100 ug/disk after 48 to 72 hrs by paper disk assay; type: functional, organism-based; outline: as §1
Aspergillus fumigatus [16] = assay: Antifungal activity against Aspergillus fumigatus Fresenius 167 assessed as diameter of inhibition zone upto 100 ug/disk after 48 to 72 hrs by paper disk assay; type: functional, organism-based; outline: as §1
Aspergillus niger [17] = assay: Antifungal activity against Aspergillus niger Van Tieghem H7160B assessed as diameter of inhibition zone upto 100 ug/disk after 48 to 72 hrs by paper disk assay; type: functional, organism-based; outline: as §1
Cryptococcus neoformans [18] = assay: Antifungal activity against Cryptococcus neoformans (Sanfelice) Vuillemin ATCC 90112 assessed as diameter of inhibition zone upto 100 ug/disk after 48 to 72 hrs by paper disk assay; type: functional, organism-based; outline: as §1
Aspergillus niger [19] = assay: Antifungal activity against Aspergillus niger Van Tieghem H7160B assessed as diameter of inhibition zone at 1 ug/disk after 48 to 72 hrs by paper disk assay; type: functional; outline: as §1
Aspergillus fumigatus [20] = assay: Antifungal activity against Aspergillus fumigatus Fresenius 167 assessed as diameter of inhibition zone at 1 ug/disk after 48 to 72 hrs by paper disk assay; type: functional; details: for zone of inhibition at 1 µg/disc: read-out: IZ; outline: as §1

CCC(C)/C=C(\C)[C@H]1C(C)=C[C@@]2(C)C[C@@H](C)CC[C@@H]2[C@H]1C(=O)C1=CC(O)(Cc2ccc(O)cc2)NC1=O (stereo in doubt; 5)
Activity (Cryptococcus neoformans [1]): inactive
Activity (Cryptococcus neoformans [2]): inactive
Activity (Cryptococcus neoformans [3]): inactive
Activity (Cryptococcus neoformans [4]): inactive

CCC(C)/C=C(\C)[C@H]1C(C)=C[C@@]2(C)C[C@@H](C)CC[C@@H]2[C@H]1C(=O)C1=CC(O)(Cc2ccc(O)cc2)NC1=O (stereo in doubt; 2) [TALAROCONVOLUTIN B]
zone of inhibition at 5 µg/disc (Candida albicans [5]): 13 mm
zone of inhibition at 5 µg/disc (Aspergillus niger [6]): 9 mm
zone of inhibition at 100 µg/disc (Candida albicans [7]): 15 mm
zone of inhibition at 5 µg/disc (Aspergillus fumigatus [8]): 10 mm
zone of inhibition at 20 µg/disc (Candida albicans [9]): 14 mm
zone of inhibition at 20 µg/disc (Aspergillus niger [10]): 10 mm
zone of inhibition at 1 µg/disc (Candida albicans [11]): 11 mm
zone of inhibition at 100 µg/disc (Aspergillus fumigatus [12]): 12 mm
zone of inhibition at 100 µg/disc (Aspergillus niger [13]): 11 mm
zone of inhibition at 20 µg/disc (Aspergillus fumigatus [14]): 11 mm

CCC(C)/C=C(\C)[C@H]1C(C)=C[C@@]2(C)C[C@@H](C)CC[C@@H]2[C@H]1C(=O)C1C(=O)NC2(Cc3ccc(O)cc3)OC(C)(C)OC12 (some centres undefined)
Activity (Candida albicans [15]): inactive
Activity (Aspergillus fumigatus [16]): inactive
Activity (Aspergillus niger [17]): inactive
Activity (Cryptococcus neoformans [18]): inactive

CCOC1C(C(=O)[C@H]2[C@@H](/C(C)=C/C(C)CC)C(C)=C[C@@]3(C)C[C@@H](C)CC[C@H]23)C(=O)NC1(O)Cc1ccc(O)cc1 (some centres undefined) [TALAROCONVOLUTIN C]
Activity (Candida albicans [5]): inactive
Activity (Cryptococcus neoformans [1]): inactive
inhibition zone (IZ) (Aspergillus niger [19]): inactive
Activity (Aspergillus niger [6]): inactive
zone of inhibition at 100 µg/disc (Candida albicans [7]): 11 mm
Activity (Aspergillus fumigatus [8]): inactive
Activity (Cryptococcus neoformans [2]): inactive
zone of inhibition at 20 µg/disc (Candida albicans [9]): 10 mm
Activity (Cryptococcus neoformans [3]): inactive
zone of inhibition at 20 µg/disc (Aspergillus niger [10]): 10 mm
Activity (Candida albicans [11]): inactive
zone of inhibition at 100 µg/disc (Aspergillus fumigatus [12]): 11 mm
zone of inhibition at 100 µg/disc (Aspergillus niger [13]): 11 mm
zone of inhibition at 20 µg/disc (Aspergillus fumigatus [14]): 11 mm
Activity (Aspergillus fumigatus [20]): inactive
Activity (Cryptococcus neoformans [4]): inactive
Activity (Cryptococcus neoformans [18]): inactive

CCC(C)/C=C(\C)[C@H]1C(C)=C[C@@]2(C)C[C@@H](C)CC[C@@H]2[C@H]1C(=O)C1=C/C(=C/c2ccc(O)cc2)NC1=O (some centres undefined)
Activity (Candida albicans [15]): inactive
Activity (Aspergillus fumigatus [16]): inactive
Activity (Aspergillus niger [17]): inactive
Activity (Cryptococcus neoformans [18]): inactive

C[C@@H]1[C@H](O)[C@@H](C)/C=C/C=C/C=C/C=C/C=C/C=C/C=C/[C@H](O[C@@H]2O[C@H](C)[C@@H](O)[C@H](N)[C@@H]2O)C[C@@H]2O[C@](O)(C[C@@H](O)C[C@@H](O)[C@H](O)CC[C@@H](O)C[C@@H](O)CC(=O)O[C@H]1C)C[C@H](O)[C@H]2C(=O)O [AMPHOTERICIN B]
zone of inhibition at 5 µg/disc (Candida albicans [5]): 18 mm
zone of inhibition at 100 µg/disc (Cryptococcus neoformans [1]; read-out: IZ): 19 mm
zone of inhibition at 1 µg/disc (Aspergillus niger [19]; Aspergillus niger, Van Tieghem, read-out: IZ): 16 mm
zone of inhibition at 5 µg/disc (Aspergillus niger [6]): 20 mm
zone of inhibition at 100 µg/disc (Candida albicans [7]): 20 mm
zone of inhibition at 5 µg/disc (Aspergillus fumigatus [8]): 12 mm
zone of inhibition at 1 µg/disc (Cryptococcus neoformans [2]; read-out: IZ): 11 mm
zone of inhibition at 20 µg/disc (Candida albicans [9]): 20 mm
zone of inhibition at 20 µg/disc (Cryptococcus neoformans [3]; read-out: IZ): 16 mm
zone of inhibition at 20 µg/disc (Aspergillus niger [10]): 24 mm
zone of inhibition at 1 µg/disc (Candida albicans [11]): 15 mm
zone of inhibition at 100 µg/disc (Aspergillus fumigatus [12]): 17 mm
zone of inhibition at 100 µg/disc (Aspergillus niger [13]): 25 mm
zone of inhibition at 20 µg/disc (Aspergillus fumigatus [14]): 14 mm
zone of inhibition at 1 µg/disc (Aspergillus fumigatus [20]): 10 mm
zone of inhibition at 5 µg/disc (Cryptococcus neoformans [4]; read-out: IZ): 13 mm

CCC(C)/C=C(\C)[C@H]1C(C)=C[C@@]2(C)C[C@@H](C)CC[C@@H]2[C@H]1C(=O)C1=CC(O)(Cc2ccc(O)cc2)NC1=O (stereo in doubt; 2)
Activity (Cryptococcus neoformans [1]): inactive
Activity (Aspergillus niger [19]): inactive
Activity (Cryptococcus neoformans [2]): inactive
Activity (Cryptococcus neoformans [3]): inactive
Activity (Aspergillus fumigatus [20]): inactive
Activity (Cryptococcus neoformans [4]): inactive
Activity (Cryptococcus neoformans [18]): inactive

CCC(C)/C=C(\C)[C@H]1C(C)=C[C@@]2(C)C[C@@H](C)CC[C@@H]2[C@H]1C(=O)C1=CC(O)(Cc2ccc(O)cc2)NC1=O (stereo in doubt; 5) [TALAROCONVOLUTIN B]
inhibition zone (IZ) (Candida albicans [5]): 17 mm
Activity (Aspergillus niger [19]): 11 mm
inhibition zone (IZ) (Aspergillus niger [6]): 13 mm
inhibition zone (IZ) (Candida albicans [7]): 20 mm
inhibition zone (IZ) (Aspergillus fumigatus [8]): 14 mm
inhibition zone (IZ) (Candida albicans [9]): 18 mm
inhibition zone (IZ) (Aspergillus niger [10]): 15 mm
inhibition zone (IZ) (Candida albicans [11]): 15 mm
inhibition zone (IZ) (Aspergillus fumigatus [12]): 17 mm
inhibition zone (IZ) (Aspergillus niger [13]): 16 mm
inhibition zone (IZ) (Aspergillus fumigatus [14]): 15 mm
zone of inhibition at 1 µg/disc (Aspergillus fumigatus [20]): 11 mm
